The sample as a whole holds a higher share of hits than the screen did.
GASC1 inh: blocks human GASC-1 (KDM4C) demethylase activity | AID 720574 | inhibition, % at 12.5 µM | GST-KDM4C 2-372, H3K9me3 peptide, LANCE TR-FRET | Q9H3R0 | 0.15% of 96,000 active;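 active = mean replicate inhibition above about 25%, with at least 55% of replicates also reaching it, limit read from the data, passing the limit was not always enough; inconclusive = only one of those two conditions met; inactive = neither condition met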
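Test system: N-terminal GST-fused human GASC-1 (KDM4C) fragment, residues 2-372; quantity: GASC-1 enzyme at 10 nM final in reaction; dosing: single dose; schedule: 30 min demethylation and 1 h detection at room temperature; signal: LANCE TR-FRET, excitation 340 nm, emissions 618 and 671 nm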
T cruzi growth-1: blocks T. cruzi growth in NIH3T3 culture | inhibition, % at 8.34 µM | AID 624255 | 5.9% of 77,000 active | T. cruzi beta-gal in NIH3T3, GalScreen luminescence, 90 h;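 active = mean inhibition above about 93%, with at least 55% of replicates each passing it, limit read from the data, passing the limit was not always enough; inconclusive = only one of those two conditions holds; inactive = neither condition holds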
IDH1 R132H inh: blocks human IDH1 R132H reductase activity. diaphorase/resazurin fluorescence, 60 min. inhibition, % at 10 µM. O75874. 0.18% of 70,000 active. AID 624101; in the data active = inhibition above about 34%; inconclusive = no clear call, values can overlap the other calls; inactive = below about 11%
Target sequence (O75874 whole entry R132H): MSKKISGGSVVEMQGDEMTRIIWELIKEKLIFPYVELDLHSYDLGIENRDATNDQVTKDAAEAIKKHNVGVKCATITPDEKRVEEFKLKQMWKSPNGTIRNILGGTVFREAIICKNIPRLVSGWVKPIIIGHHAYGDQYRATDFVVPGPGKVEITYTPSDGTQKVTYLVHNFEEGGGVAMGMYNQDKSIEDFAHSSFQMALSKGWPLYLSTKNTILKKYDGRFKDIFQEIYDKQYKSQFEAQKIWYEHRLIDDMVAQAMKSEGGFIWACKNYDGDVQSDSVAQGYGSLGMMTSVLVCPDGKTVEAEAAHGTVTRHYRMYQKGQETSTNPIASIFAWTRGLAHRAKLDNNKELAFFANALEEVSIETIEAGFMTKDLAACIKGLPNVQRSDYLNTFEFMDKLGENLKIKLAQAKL
T cruzi growth-2: blocks T. cruzi growth in NIH3T3 host cells; shares compounds with T cruzi growth-1; T. cruzi beta-gal in NIH3T3, GalScreen luminescence, 90 h; inhibition, % at 8.35 µM; 72% of 5,600 active;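 active = mean replicate inhibition above about 95% and at least 55% of replicates individually reaching it, limit read from the data; inconclusive = only one of the two criteria is met; inactive = neither criterion is met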
T cruzi growth-3: inhibitors of T. cruzi proliferation. shares compounds with T cruzi growth-1. T. cruzi beta-gal in NIH3T3, GalScreen luminescence, 90 h. inhibition, % at 2.09 µM. 21% of 5,600 active;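 active = mean inhibition above about 95%, with at least 55% of replicates also reaching it, limit read from the data; inconclusive = meets just one of the two conditions; inactive = meets neither condition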
3T3 cytotox: cytotoxicity in mouse NIH/3T3 fibroblasts; shares compounds with T cruzi growth-1; NIH/3T3 viability, CellTiter-Glo ATP luminescence, 90 h; cytotoxicity (signal decrease), % at 8.35 µM; 14% of 5,600 active; AID 651742;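 active = mean signal decrease across replicates above about 35% based on untreated-well scatter, with enough replicates individually passing, limit read from the data; inconclusive = no rule stated though some were filed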
NIH3T3 tox 2: NIH/3T3 (mouse) viability loss; shares compounds with T cruzi growth-1; NIH/3T3 viability, CellTiter-Glo ATP luminescence, 90 h; inhibition, % at 24.9 µM; 56% of 5,600 active; AID 651744;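 active = mean loss of cell viability signal at or above a set limit, and enough replicates individually reaching it; inconclusive = meets only the mean limit or only the replicate share; inactive = meets neither condition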
Numbers stand for hits; – = inactive; ? = inconclusive; · = no result shown.

SMILES	GASC1 inh	T cruzi growth-1	IDH1 R132H inh	T cruzi growth-2	T cruzi growth-3	3T3 cytotox	NIH3T3 tox 2
CN(C)C(=O)C[C@H]1C[C@@H]2c3cc(NS(=O)(=O)c4ccc(F)cc4)ccc3O[C@@H]2[C@@H](CO)O1	–	–	–	·	·	·	·
C[C@H](CO)N1C[C@H](C)[C@@H](CN(C)Cc2ccc(C(F)(F)F)cc2)OCCCC[C@H](C)Oc2ccc(NC(=O)Nc3ccc(F)cc3)cc2C1=O	–	?	·	–	110	–	–
Cc1noc(C)c1NC(=O)Nc1cccc2c1O[C@@H](CN(C)C(=O)NC(C)C)[C@@H](C)CN([C@@H](C)CO)C2=O	–	–	–	·	·	·	·
C[C@H]1CCCCO[C@H](CN(C)Cc2ccc3c(c2)OCO3)[C@@H](C)CN([C@@H](C)CO)C(=O)c2cc(NC(=O)Nc3cccc4ccccc34)ccc2O1	–	–	–	·	·	·	·
Cc1ccc(S(=O)(=O)N(C)C[C@@H]2Oc3cc(C#Cc4ccccc4)ccc3S(=O)(=O)N([C@H](C)CO)C[C@@H]2C)cc1	–	·	–	·	·	·	·
C[C@@H]1CN([C@@H](C)CO)C(=O)c2cc(C#Cc3ccccc3)cnc2O[C@@H]1CN(C)C(=O)C1CC1	–	–	–	·	·	·	·
Cc1ccc(-c2ccc3c(c2)O[C@@H](CN(C)Cc2ccncc2)[C@@H](C)CN([C@H](C)CO)S3(=O)=O)cc1	–	122.9	–	96.9	101.1	–	94.3
Cc1ccc(-c2ccc3c(c2)O[C@@H](CN(C)S(C)(=O)=O)[C@H](C)CN([C@H](C)CO)S3(=O)=O)cc1	–	102	–	–	–	–	72
CC(=O)N1CCCCN2[C@H](C1)[C@@H](c1ccc(C#Cc3ccccc3F)cc1)[C@@H]2CO	–	112	·	?	–	–	106
C[C@@H]1CCCCO[C@@H](CN(C)C(=O)Nc2ccccc2)[C@@H](C)CN([C@H](C)CO)C(=O)c2cc(NS(=O)(=O)c3ccc(Cl)cc3)ccc2O1	–	–	–	·	·	·	·
O=C(c1cccc(F)c1)N1CCCCN2[C@H](CO)[C@H](c3ccc(-c4cncnc4)cc3)[C@H]2C1	–	?	·	–	–	–	–
OC[C@H]1[C@@H](c2ccc(Br)cc2)[C@@H]2CN(Cc3ccccn3)CCCCN12	–	–	·	·	·	·	·
CO[C@H]1CN(C)C(=O)c2cc(NC(=O)c3cc(C)on3)ccc2OC[C@H](C)N(C(=O)C2CC2)C[C@H]1C	–	–	–	·	·	·	·
C/C=C/c1ccc([C@@H]2[C@H](CO)N(CCC(F)(F)F)C23CN(C(=O)COC)C3)cc1	–	·	·	·	·	·	·
N#Cc1ccc(-c2cccs2)nc1SCC(=O)Nc1sc2c(c1C#N)CCCC2	·	·	–	·	·	·	·
C[C@@H]1CCCCO[C@@H](CN(C)Cc2ccc(C(F)(F)F)cc2)[C@H](C)CN([C@@H](C)CO)C(=O)c2cc(NC(=O)NC3CCCCC3)ccc2O1	–	?	·	98	118	–	–
CS(=O)(=O)Nc1ccc2c(c1)[C@@H]1C[C@@H](CC(=O)NCc3ccccc3)O[C@H](CO)[C@@H]1O2	–	–	–	·	·	·	·
CNC[C@@H]1OCCCC[C@@H](C)Oc2ccc(NC(=O)Nc3ccc(C(F)(F)F)cc3)cc2C(=O)N([C@@H](C)CO)C[C@H]1C	–	?	·	–	–	–	–
CC(C)CC#Cc1ccc2c(c1)O[C@@H](CN(C)C(=O)Cc1ccccc1)[C@@H](C)CN([C@@H](C)CO)S2(=O)=O	–	125.8	–	103.0	–	–	104.3
O=C(NCc1cc2ccccc2[nH]1)c1cc(-c2ccccn2)nc2ccc(Br)cc12	·	·	–	·	·	·	·
COc1ccc(C#Cc2ccc([C@@H]3[C@H](CO)N4CCCCN(Cc5ccncc5)C[C@@H]34)cc2)cc1	–	–	·	·	·	·	·
COc1ccc2c3c(n(C)c2c1)[C@H](CO)N(CC1CCOCC1)CC31CN(C(=O)Nc2ccccc2)C1	–	·	·	·	·	·	·
C[C@H](CO)N1C[C@H](C)[C@@H](CN(C)C(=O)CN(C)C)Oc2ncc(-c3ccccc3F)cc2C1=O	–	–	–	·	·	·	·
O=C(CSc1nnc(-c2ccc([N+](=O)[O-])cc2)n1-c1ccccc1)Nc1ccccc1Cl	·	·	–	·	·	·	·
C[C@H](CO)N1C[C@H](C)[C@@H](CN(C)S(C)(=O)=O)Oc2ncc(C#Cc3ccccc3F)cc2C1=O	–	–	–	·	·	·	·
SMILES	GASC1 inh	T cruzi growth-1	IDH1 R132H inh	T cruzi growth-2	T cruzi growth-3	3T3 cytotox	NIH3T3 tox 2
C[C@@H]1CN([C@@H](C)CO)C(=O)c2cc(NC(=O)Nc3ccc(F)cc3)ccc2O[C@@H](C)CCCCO[C@@H]1CN(C)Cc1ccc(C(F)(F)F)cc1	–	101	·	105	114	–	–
Cc1ccc(S(=O)(=O)N(C)C[C@H]2OCCCC[C@@H](C)Oc3ccc(NC(=O)Nc4ccccc4)cc3C(=O)N([C@H](C)CO)C[C@H]2C)cc1	–	113	–	109	108	–	–
COc1ccc2c3c([nH]c2c1)[C@@H](CO)N(C(=O)c1ccccc1)CC31CN(C(=O)Nc2cccc(F)c2)C1	–	·	·	·	·	·	·
C[C@@H]1CN([C@@H](C)CO)C(=O)c2cc(NC(=O)Nc3ccc(C(F)(F)F)cc3)ccc2O[C@@H](C)CCCCO[C@H]1CN(C)Cc1ccc2c(c1)OCO2	–	?	·	100.1	112.1	–	104.9
COc1ccccc1CNC(=O)C[C@@H]1C[C@H]2c3cc(NC(=O)Nc4ccc(C(F)(F)F)cc4)ccc3O[C@H]2[C@H](CO)O1	–	–	–	·	·	·	·
COc1cc2c(cc1O)C(=O)CC1C(C)(C)C(=O)CCC21C (stereo not given)	·	·	–	·	·	·	·
CN(C)c1ccc2c(c1)[C@H]1C[C@H](CC(=O)O)O[C@@H](CO)[C@H]1O2	–	–	–	·	·	·	·
C[C@H]1CN([C@@H](C)CO)C(=O)c2cc(-c3cncnc3)cnc2O[C@@H]1CN(C)C(=O)Cc1ccccn1	–	–	–	·	·	·	·
C[C@@H]1CN([C@@H](C)CO)C(=O)c2cc(NS(=O)(=O)c3ccc(Cl)cc3)ccc2O[C@@H]1CN(C)Cc1ccc(C(=O)Nc2ccccc2N)cc1	–	106	·	108	–	–	62
COc1cccc(CNC(=O)C[C@H]2CC[C@H]3[C@H](COc4ccc(NC(=O)c5cccs5)cc4C(=O)N3C)O2)c1	–	–	·	·	·	·	·
COc1ccc(NC(=O)Nc2cccc3c2O[C@@H](CN(C)Cc2ccc(C(=O)Nc4ccccc4N)cc2)[C@H](C)CN([C@H](C)CO)C3=O)cc1	–	?	·	–	–	–	65
C/C=C/c1ccc2c(c1)O[C@@H](CN(C)C(=O)c1ccccc1)[C@H](C)CN([C@@H](C)CO)S2(=O)=O	–	·	–	·	·	·	·
CCCC#Cc1ccc2c(c1)O[C@H](CN(C)C(=O)c1ccccc1)[C@@H](C)CN([C@@H](C)CO)S2(=O)=O	–	112	–	104	–	–	35

Screening results deposited in PubChem BioAssay by Broad Institute.
